Measurements from publication PMC3562655 (Journal of bone and mineral research : the official journal …, 2013).

What was measured:
[1] = target: T1, purified recombinant human PHOSPHO1 (Homo sapiens, UniProt Q8TCT1); assay: PHOSPHO1 inhibition, Biomol Green colorimetric phosphate release assay; format: biochemical; details: for IC50: pH 6.7, 60 min room temperature
T1 sequence (Q8TCT1 1-292 isoform Q8TCT1-3): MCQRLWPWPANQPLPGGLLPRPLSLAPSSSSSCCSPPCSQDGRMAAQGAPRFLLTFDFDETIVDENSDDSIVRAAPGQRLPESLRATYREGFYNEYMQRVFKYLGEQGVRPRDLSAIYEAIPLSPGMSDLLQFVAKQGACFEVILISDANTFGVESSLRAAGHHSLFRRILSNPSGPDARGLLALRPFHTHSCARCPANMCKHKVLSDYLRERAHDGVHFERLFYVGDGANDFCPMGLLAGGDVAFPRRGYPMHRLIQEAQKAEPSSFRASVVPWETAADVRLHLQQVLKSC

PHOSPHO1 = target: T2, PHOSPHO1 (Homo sapiens, UniProt Q8TCT1); assay: Mechanism of PHOSPHO1 inhibition, double reciprocal plots; format: biochemical
T2 sequence (Q8TCT1 1-292 isoform Q8TCT1-3): T1 sequence (Q8TCT1 1-292 isoform Q8TCT1-3)

WT VSMCs = assay: Calcification assay, Alizarin Red staining of WT VSMCs; format: cell-based, mouse
Outline: (§1)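 Aortic VSMCs from WT, Enpp1-/- or Phospho1-/- mice were isolated by collagenase digestion and grown in triplicate for 21 days. Medium was α-MEM with 50 µg/mL ascorbic acid plus 2.5 mmol/L β-glycerophosphate (all genotypes) or 3 mmol/L sodium phosphate (WT), changed every second day. Test compound (DMSO; final 30 µmol/L), alone or combined, was added at each change. Staining used 2% Alizarin Red (pH 4.2, 30 min RT), then 10% cetylpyridinium chloride extraction, absorbance read. Values are % of vehicle control, mean ± S.E.M.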

[2] = test system: Phospho1^-/- chondrocytes; assay: Mineralization of Phospho1-/- chondrocytes; format: cell-based; details: not shown
TNAP = target: T3, TNAP (Homo sapiens, UniProt P05186); details: ref Ciancaglini et al. (2010), 25, 42; cited from earlier work
T3 sequence (P05186 18-502 limits assumed): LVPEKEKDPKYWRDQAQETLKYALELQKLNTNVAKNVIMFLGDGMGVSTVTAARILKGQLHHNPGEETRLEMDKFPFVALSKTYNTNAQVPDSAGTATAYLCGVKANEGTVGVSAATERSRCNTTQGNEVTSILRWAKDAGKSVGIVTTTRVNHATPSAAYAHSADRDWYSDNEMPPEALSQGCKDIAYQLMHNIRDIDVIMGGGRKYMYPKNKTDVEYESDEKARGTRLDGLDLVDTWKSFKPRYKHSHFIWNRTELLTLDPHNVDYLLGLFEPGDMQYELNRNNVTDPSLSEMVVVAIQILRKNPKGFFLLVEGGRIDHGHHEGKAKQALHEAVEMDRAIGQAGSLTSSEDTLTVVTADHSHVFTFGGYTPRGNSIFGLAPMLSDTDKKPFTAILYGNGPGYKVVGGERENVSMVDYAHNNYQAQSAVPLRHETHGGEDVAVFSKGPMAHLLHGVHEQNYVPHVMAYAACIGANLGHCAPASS

ENPP1 = target: T4, ENPP1 (Homo sapiens, UniProt P22413); details: cited from earlier work
T4 sequence (P22413 98-925 limits assumed): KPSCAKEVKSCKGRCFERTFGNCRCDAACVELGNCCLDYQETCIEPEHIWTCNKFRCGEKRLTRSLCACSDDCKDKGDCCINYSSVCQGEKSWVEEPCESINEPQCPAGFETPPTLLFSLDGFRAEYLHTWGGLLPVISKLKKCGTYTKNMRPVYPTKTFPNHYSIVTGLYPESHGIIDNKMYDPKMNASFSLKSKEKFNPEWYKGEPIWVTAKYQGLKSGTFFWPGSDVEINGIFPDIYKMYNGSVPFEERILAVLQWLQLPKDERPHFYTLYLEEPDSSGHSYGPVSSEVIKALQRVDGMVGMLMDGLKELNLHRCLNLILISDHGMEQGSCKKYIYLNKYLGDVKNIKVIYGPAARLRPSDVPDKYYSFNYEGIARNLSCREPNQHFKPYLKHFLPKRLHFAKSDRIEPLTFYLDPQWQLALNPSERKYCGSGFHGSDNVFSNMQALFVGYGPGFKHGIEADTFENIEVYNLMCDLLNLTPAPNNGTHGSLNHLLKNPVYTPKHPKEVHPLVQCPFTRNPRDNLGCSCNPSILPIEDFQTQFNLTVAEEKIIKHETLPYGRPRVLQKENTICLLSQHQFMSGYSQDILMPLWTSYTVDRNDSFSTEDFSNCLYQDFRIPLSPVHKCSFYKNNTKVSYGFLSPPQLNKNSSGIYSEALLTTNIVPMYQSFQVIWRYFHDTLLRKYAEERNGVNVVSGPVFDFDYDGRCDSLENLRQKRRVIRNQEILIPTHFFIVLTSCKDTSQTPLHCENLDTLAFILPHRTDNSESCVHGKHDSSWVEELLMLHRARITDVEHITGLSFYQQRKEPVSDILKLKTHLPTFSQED

Enpp1^-/- VSMCs = assay: Calcification assay, Alizarin Red staining of Enpp1-/- VSMCs; format: cell-based, mouse; details: 21 days, β-glycerophosphate, inhibitor 30 μmol/L
Outline: as §1

Phospho1^-/- VSMCs = assay: Calcification assay, Alizarin Red staining of Phospho1-/- VSMCs; format: cell-based, mouse; details: 21 days, β-glycerophosphate, inhibitor 30 μmol/L
Outline: as §1

| SMILES | IC50 ([1]; P-Cho IC50, substrate P-Cho 62.5 μmol/L) [nM] | IC50 ([1]; P-Etn IC50, substrate P-Etn 62.5 μmol/L) [nM] | Ki (PHOSPHO1) [nM] | nature of the PHOSPHO1 inhibition (PHOSPHO1; double reciprocal plots versus P-Etn) | toxicity to smooth muscle cells observed in the mineralization studies (WT VSMCs) | effect on mineralization in words (WT VSMCs; WT VSMCs, 21 days, inhibitor 30 μmol/L) | mineralization of Phospho1-/- chondrocytes [2] | inhibition of TNAP activity (TNAP) | inhibition of ENPP1 activity (ENPP1; ref Ciancaglini et al. (2010), 25, 42) | inhibition of PHOSPHO1 in point experiments ([1]; inhibitor 1, 10, 30 μmol/L, substrates P-Etn and P-Cho) | effect on mineralization in words (Enpp1^-/- VSMCs) | effect on mineralization in words (Phospho1^-/- VSMCs) | cross-inhibition of ENPP1 (ENPP1) |
| --- | --- | --- | --- | --- | --- | --- | --- | --- | --- | --- | --- | --- | --- |
| Cc1c(OCC(F)(F)F)ccnc1C[S+]([O-])c1nc2ccccc2[nH]1 (stereo not shown) [Lansoprazole] | 60 ± 10 | 70 ± 10 | 160 ± 30 | competitive | showed toxicity to smooth muscle cells | significantly inhibited mineralization | inhibited mineralization | partially inhibits | partially inhibits | – | – | – | – |
| COc1ccc(OC)c(S(=O)(=O)Nc2cnc3ccccc3c2)c1 [MLS-0038949] | – | – | – | – | – | – | – | – | – | selectively inhibits TNAP, but not PHOSPHO1 | strongly reduced mineralization | significantly inhibited mineralization | does not cross-inhibit |
